Data published in ChEMBL document CHEMBL6134776, “New anti-ovarian cancer quinolone derivatives acting by modulating microRNA processing machinery” (RSC Med Chem, 2025).
Calls of active or inactive are those of the source. No cut-off for these calls is given here.

Experiments:
A549 = assay: Antiproliferative activity against human A549 cells assessed as growth inhibition at 30 uM measured after 72 hrs; assay type: functional, cell-based
Summary of the method: (§1)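 Cells dosed at 30 μM for 72 h in RPMI 1640 (A2780, SKOV-3) or DMEM (MCF-7, A549, HCT-116), 10% FBS, 37 °C, 5% CO2. Total and viable cell numbers taken by trypan blue with an automated counter. Viable cells given as % of DMSO; dead cells as a percentage. At least three independent experiments.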

[1] = tested on: Cisplatin-resistant A2780; assay: Antiproliferative activity against human Cisplatin-resistant A2780 cells assessed as growth inhibition at 30 uM measured after 48 hrs
SK-HEP1 [2] = assay: Antiproliferative activity against TRBP knockout human SK-HEP1 cells assessed as growth inhibition at 50 uM measured after 48 hrs by CCK-8 method; assay type: functional, cell-based
Summary of the method: (§2)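 HCCLM3 and SK-Hep-1 cells, TRBP wild-type and knockout, seeded at 10 000 cells/well and left to adhere overnight. Treated 48 h alongside a 0.1% DMSO negative control and a 125 μM enoxacin positive control. Viability read with 10% CCK-8 in DMEM, 30 min at 37 °C, at 450 nm.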

MCF7 = assay: Antiproliferative activity against human MCF7 cells assessed as growth inhibition at 30 uM measured after 72 hrs; assay type: functional, cell-based; summary of the method: as §1
A2780 [3] = assay: Downregulation of Bcl-Xl level in human A2780 cells by Western blot analysis; assay type: functional, cell-based
Summary of the method: (§3)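 SKOV-3 and A2780 given 30 μM compound for 72 h. Protein extracts run on 4–12% bis–tris gels and blotted to nitrocellulose, blocked in 5% milk. Probed for cleaved PARP and Bcl-XL, with β-actin as loading control.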

HCCLM3 [4] = assay: Antiproliferative activity against wild type human HCCLM3 cells assessed as growth inhibition at 30 uM measured after 48 hrs by CCK-8 method relative to control; assay type: functional, cell-based; summary of the method: as §2
A2780 [5] = assay: Induction of cell death in human A2780 cells assessed as reduction in total number of cells at 30 uM incubated for 72 hrs by trypan blue staining based analysis; assay type: functional; summary of the method: as §1
[6] = biological target: T1, DNA topoisomerase 1 (Homo sapiens) (UniProt P11387); assay: Inhibition of human topoisomerase I at 100 uM by spectrophotometric analysis
T1 sequence (whole entry): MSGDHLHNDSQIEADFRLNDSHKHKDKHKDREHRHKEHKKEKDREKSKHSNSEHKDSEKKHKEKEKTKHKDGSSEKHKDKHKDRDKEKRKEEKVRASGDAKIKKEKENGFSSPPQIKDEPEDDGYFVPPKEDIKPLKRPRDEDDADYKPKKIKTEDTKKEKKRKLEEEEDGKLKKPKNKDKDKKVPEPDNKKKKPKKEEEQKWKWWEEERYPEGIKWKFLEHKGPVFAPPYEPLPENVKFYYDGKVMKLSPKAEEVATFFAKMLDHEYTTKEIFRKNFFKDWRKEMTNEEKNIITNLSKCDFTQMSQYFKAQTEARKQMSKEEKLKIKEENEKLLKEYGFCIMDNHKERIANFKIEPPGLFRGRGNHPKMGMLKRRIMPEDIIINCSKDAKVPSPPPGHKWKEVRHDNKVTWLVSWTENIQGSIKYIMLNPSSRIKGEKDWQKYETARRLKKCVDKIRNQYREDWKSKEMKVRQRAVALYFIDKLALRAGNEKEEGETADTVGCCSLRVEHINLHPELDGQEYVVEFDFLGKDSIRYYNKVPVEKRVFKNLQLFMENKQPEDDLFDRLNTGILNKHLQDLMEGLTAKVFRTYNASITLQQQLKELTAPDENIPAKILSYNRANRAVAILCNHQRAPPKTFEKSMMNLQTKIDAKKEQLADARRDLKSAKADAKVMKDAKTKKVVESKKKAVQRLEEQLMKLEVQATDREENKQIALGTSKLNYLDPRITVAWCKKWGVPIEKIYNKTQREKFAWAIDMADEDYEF

SK-OV-3 [7] = assay: Effect on cleaved PARP1 level in human SK-OV-3 cells by Western blot analysis; assay type: functional, cell-based; summary of the method: as §3
SK-HEP1 [8] = assay: Antiproliferative activity against wild type human SK-HEP1 cells assessed as growth inhibition at 30 uM measured after 48 hrs by CCK-8 method; assay type: functional, cell-based; summary of the method: as §2
HCT-116 = assay: Antiproliferative activity against human HCT-116 cells assessed as growth inhibition at 30 uM measured after 72 hrs; assay type: functional, cell-based; summary of the method: as §1
SK-HEP1 [9] = assay: Antiproliferative activity against TRBP knockout human SK-HEP1cells assessed as growth inhibition at 30 uM measured after 48 hrs by CCK-8 method; assay type: functional, cell-based; summary of the method: as §2
Homo sapiens = species: Homo sapiens; assay: Inhibition of human topoisomerase II at 100 uM by spectrophotometric analysis
HCCLM3 [10] = assay: Antiproliferative activity against TRBP knockout human HCCLM3 cells assessed as growth inhibition at 30 uM measured after 48 hrs by CCK-8 method; assay type: functional, cell-based; summary of the method: as §2
[11] = tested on: Cisplatin-resistant A2780; assay: Antiproliferative activity against human Cisplatin-resistant A2780 cells assessed as growth inhibition at 30 uM measured after 48 hrs in presence of cisplatin
A2780 [12] = assay: Upregulation of cleaved PARP1 level in human A2780 cells by Western blot analysis; assay type: functional, cell-based; summary of the method: as §3
SK-OV-3 [13] = assay: Induction of cell death in human SK-OV-3 cells assessed as reduction in total number of cells at 30 uM incubated for 72 hrs by trypan blue staining based analysis; assay type: functional; summary of the method: as §1
A2780 [14] = assay: Antiproliferative activity against human A2780 cells assessed as growth inhibition at 30 uM measured after 48 hrs in presence of cisplatin
HeLa = assay: Induction of miR-21-5p biogenesis in human HeLa cells assessed as decrease in renilla luciferase activity at 50 uM measured after 6 hrs by dual-luciferase reporter assay
SK-HEP1 [15] = assay: Antiproliferative activity against wild type human SK-HEP1 cells assessed as growth inhibition at 50 uM measured after 48 hrs by CCK-8 method; assay type: functional, cell-based; summary of the method: as §2
A2780 [16] = assay: Induction of cell death in human A2780 cells assessed as increase in percentage of dead cells at 30 uM incubated for 72 hrs by trypan blue staining based analysis; assay type: functional; summary of the method: as §1
HEK-293T = assay: Induction of RNAi enhancing activity in HEK293T cells transfected with shGAPDH assessed as decrease in amount of GAPDH mRNA at 50 uM incubated for 48 hrs by qRT-PCR; assay type: functional, cell-based; conditions: Homo sapiens
Summary of the method: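 HEK-293T stably expressing shGAPDH or scrambled shRNA (lentiviral transduction, puromycin 3 μg mL−1 selection) treated 48 h at 50 μM. GAPDH mRNA measured by qRT-PCR against ATP5O, relative to sh-Scr/DMSO set to 1. At least three independent experiments.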

SK-OV-3 [17] = assay: Effect on Bcl-Xl level in human SK-OV-3 cells by Western blot analysis; assay type: functional, cell-based; summary of the method: as §3
A2780 [18] = assay: Antiproliferative activity against human A2780 cells assessed as growth inhibition at 30 uM measured after 72 hrs; assay type: functional, cell-based; summary of the method: as §1
SK-OV-3 [19] = assay: Antiproliferative activity against human SK-OV-3 cells assessed as growth inhibition measured after 72 hrs; assay type: functional
Summary of the method: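 100 000 SKOV-3 or Wi-38 cells per 35 mm dish, allowed to adhere, then given compound at scalar concentrations. First pass ran up to 200 μM (SKOV-3) or 250 μM (Wi-38), then a narrowed range. Cells counted after 72 h and GI50/CC50 taken by linear regression with 95% CI. Three experiments in triplicate, three counts per sample.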

SKOV-3 (Homo sapiens) = assay: Antiproliferative activity against human SKOV-3 cells assessed as growth inhibition measured after 72 hrs

O=C(O)c1cn(C2CC2)c2cc(N3CCc4ccccc4C3)c(F)cc2c1=O
Activity (A549): Active
Activity [1]: Active
Activity (SK-HEP1 [2]): inactive
Activity (MCF7): Active
Activity (A2780 [3]): Active
Activity (HCCLM3 [4]): Active
Activity (A2780 [5]): Active
inhibition [6]: inactive
Activity (SK-OV-3 [7]): inactive
Activity (SK-HEP1 [8]): inactive
Activity (HCT-116): Active
Activity (SK-HEP1 [9]): inactive
inhibition (Homo sapiens): inactive
Activity (HCCLM3 [10]): inactive
Activity [11]: Active
Activity (A2780 [12]): Active
Activity (SK-OV-3 [13]): Active
Activity (A2780 [14]): Active
Activity (HeLa): Active
Activity (SK-HEP1 [15]): Active
Activity (A2780 [16]): Active
Activity (HEK-293T): Active
Activity (SK-OV-3 [17]): inactive
Activity (A2780 [18]): Active

Cc1c(N2CCOCC2)c(N)cc2c(=O)c(C(=O)O)cn(C3CC3)c12
GI50 (SK-OV-3 [19]): > 100 µM

Cc1c(N2CCC(O)CC2)c(N)cc2c(=O)c(C(=O)O)cn(C3CC3)c12
GI50 (SK-OV-3 [19]): > 100 µM

Cc1c(NCCN2CCCCC2)c(N)cc2c(=O)c(C(=O)O)cn(C3CC3)c12
GI50 at 72 h (SKOV-3 (Homo sapiens)): ≥ 25 µM

Nc1cc2c(=O)c(C(=O)O)cn(C3CC3)c2cc1N1CCc2ncncc2C1
GI50 at 72 h (SKOV-3 (Homo sapiens)): ≥ 25 µM

Cc1c(N2CCCCC2)c(N)cc2c(=O)c(C(=O)O)cn(C3CC3)c12
GI50 (SK-OV-3 [19]): > 100 µM

CC(C)(C)n1cc(C(=O)O)c(=O)c2cc(N)c(N3CCc4ccccc43)cc21
GI50 (SK-OV-3 [19]): > 100 µM

Cc1c(N2CCC3CCCCC3C2)c(N)cc2c(=O)c(C(=O)O)cn(C3CC3)c12 (stereo not drawn)
GI50 (SK-OV-3 [19]): > 100 µM

Cc1c(N2Cc3ccccc3C2)c(N)cc2c(=O)c(C(=O)O)cn(C3CC3)c12
GI50 at 72 h (SKOV-3 (Homo sapiens)): ≥ 25 µM

Cc1c(N2CC(C)OC(C)C2)c(N)cc2c(=O)c(C(=O)O)cn(C3CC3)c12 (stereo not drawn)
GI50 (SK-OV-3 [19]): 100 µM
